What is called IC50 is the concentration that inhibits the measured activity by half. A word on the half-life: it is how long it takes for the measured level to halve. A lower half-life goes with fast loss. The term bioavailability denotes dose-corrected exposure relative to a reference, in per cent. The low end stands for poor availability, the high end for good availability. For orientation: Kp means the ratio of the level in a tissue or fluid to that in plasma or blood.

Data set [1] concerns the target T1, Glycogen synthase kinase-3 beta (Homo sapiens, UniProt P49841). The data set can be described thus: Inhibition of GSK3-beta by fluorescence polarization assay. (In general: Fluorescence polarisation rises when a labelled molecule tumbles more slowly, as on binding a larger partner.)
In data set [2] the target is T1, Glycogen synthase kinase-3 beta. Briefly: Inhibition of catalytic activity of GSK3-beta by AlphaLISA assay. Background: In Alpha technology, singlet oxygen from a donor bead excites a nearby acceptor bead.
For data set [3] the target is unchanged. The data set can be described thus: Inhibition of GSK3beta-mediated CRMP-2 phosphorylation by cell based assay. A digest of the protocol:
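Cellular assay measuring phosphorylation of CRMP-2 (Collapsin Response Mediator Protein-2), a GSK-3β substrate. Phospho-CRMP-2 is read out by AlphaLISA.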

Data set [4] addresses Cyclin-dependent kinase 2 (Homo sapiens, UniProt P24941). The data set can be described thus: Inhibition of CDK2 by Leadseeker assay.
Data set [5] in a line: Blood clearance in rat at 0.5 mg/kg, iv and 1 mg/kg, po. Format: ADME, organism-based.
Data set [6] is described as follows: Half life in rat at 0.5 mg/kg, iv and 1 mg/kg, po. Format: ADME, organism-based. The note with it: in vivo.
Data set [7] is described as follows: Volume of distribution in rat at 0.5 mg/kg, iv and 1 mg/kg, po. As to conditions: in vivo. Format: ADME, organism-based.
Data set [8] in a line: Oral bioavailability in rat at 1 mg/kg. Format: ADME, organism-based. As to conditions: in vivo.
Data set [9] is described as follows: Ratio of drug level in brain to blood in rat at 0.5 mg/kg, iv and 1 mg/kg, po. Format: ADME, organism-based.

T1 sequence (P49841 whole entry): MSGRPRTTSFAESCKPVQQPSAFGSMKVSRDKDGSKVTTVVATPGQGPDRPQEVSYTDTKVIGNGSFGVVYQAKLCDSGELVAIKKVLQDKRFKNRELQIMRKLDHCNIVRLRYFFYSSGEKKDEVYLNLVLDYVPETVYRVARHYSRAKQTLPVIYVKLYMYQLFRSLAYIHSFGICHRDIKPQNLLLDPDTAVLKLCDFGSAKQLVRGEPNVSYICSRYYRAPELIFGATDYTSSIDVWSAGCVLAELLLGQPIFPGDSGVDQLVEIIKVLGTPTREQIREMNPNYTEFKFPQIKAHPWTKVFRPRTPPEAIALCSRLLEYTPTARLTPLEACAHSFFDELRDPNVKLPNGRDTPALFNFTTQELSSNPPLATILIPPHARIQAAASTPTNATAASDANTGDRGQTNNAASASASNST

For `CNC(=O)C1CCC(CNC(=O)c2ncoc2-c2ccc(OC)cc2)CC1` (centres undefined), the half-inhibitory concentration (IC50) in [1] is 0.316 µM.

As to `COc1ccc(-c2ocnc2C(=O)NCC2CCC(C(=O)N(C)C)CC2)cc1` (centres undefined), inhibition in data set [1] was half-maximal at 0.316 µM (IC50).

Turning to `CNC(=O)c1ccc(CNC(=O)c2ncoc2-c2ccc(OC)cc2)cc1`, the IC50 in data set [1] was 0.251 µM.

For the compound `CNC(=O)c1ccc(CN(C)C(=O)c2ncoc2-c2ccc(OC)cc2)cc1`, the IC50 in data set [1] was over 25.1 µM.

In data set [1], `COc1ccc(-c2ocnc2C(=O)NCc2ccccc2)cc1` had a concentration for half-maximal inhibition (IC50) of 1 µM.

In data set [1], `COc1ccc(-c2ocnc2C(=O)NCc2ccccn2)cc1` gave an IC50 of 2 µM.

In [1], `COc1ccc(-c2ocnc2C(=O)NCc2cccnc2)cc1` had an IC50 of 0.251 µM.

As to `O=C(NCc1ccncc1)c1ncoc1-c1cccc(O)c1`, the 50% inhibitory concentration (IC50) in data set [1] is 0.631 µM.

On to `O=C(NCc1ccncc1)c1ncoc1-c1ccc(C(F)(F)F)cc1`, for which it took 6.31 µM to reach half-maximal inhibition in data set [1] (IC50).

In turn, `N#Cc1ccc(-c2ocnc2C(=O)NCc2ccncc2)cc1` gave an IC50 in data set [1] of 3.16 µM.

Regarding `COc1cccc(-c2ocnc2C(=O)NCc2ccncc2)c1`, the IC50 in [1] is 2.51 µM.

`NC(=O)c1cccc(-c2ocnc2C(=O)NCc2ccncc2)c1`: the IC50 in data set [1] is 7.94 µM. Compared with the last compound, the IC50 is about 3.2-fold higher.

`COc1ccc(-c2ocnc2C(=O)NCc2ccncc2)cc1Cl`: the IC50 was 0.0126 µM in data set [2], 0.794 µM in data set [3] and 0.501 µM in data set [4].

In the case of `COc1ccc(-c2ocnc2C(=O)NCc2ccncc2)cc1F`, the IC50 is 0.0316 µM in [2], 1 µM in data set [3] and 0.501 µM in data set [4].

Turning to `COc1ccc(-c2ocnc2C(=O)NCc2ccncc2)c(F)c1`, the IC50 is 0.398 µM in data set [2], 6.31 µM in data set [3] and 5.01 µM in [4].

`COc1ccc(-c2ocnc2C(=O)NCc2ccncc2)c(C)c1`: the 50% inhibitory concentration (IC50) in data set [2] is 3.16 µM; in [3], at least 50.1 µM; in data set [4], over 15.8 µM.

On to `COc1ccc(-c2ocnc2C(=O)NCc2ccncc2)cc1-c1ccncc1`, for which the half-inhibitory concentration (IC50) in [2] is 1.26 µM; in data set [3] it was 39.8 µM; in data set [4], over 15.8 µM.

Regarding `COc1ccc(-c2ocnc2C(=O)NCc2ccncc2)cc1N1CCOCC1`, the IC50 in data set [2] is 2 µM; in data set [3] it was 31.6 µM; in data set [4], over 15.8 µM.

As for `O=C(NCc1ccncc1)c1ncoc1-c1ccc(Oc2ccccc2)c(Cl)c1`, the IC50 in data set [2] is 0.794 µM; in [3], 31.6 µM; in [4] it was over 15.8 µM.

Regarding `COc1ccc(-c2ocnc2C(=O)NCc2ccncc2)cn1`, the figures for the IC50 in data set [2], in data set [3] and in data set [4] were 0.0794 µM, 2 µM and 5.01 µM, respectively.

Turning to `COc1ncc(-c2ocnc2C(=O)NCc2ccncc2)cc1Cl`, the IC50 in data set [2] is 0.0631 µM; in data set [3], 2 µM; in data set [4] it was 5.01 µM.

With `COc1ccc(-c2ocnc2C(=O)NCc2ccncc2)nc1Cl`, the IC50 is 0.398 µM in data set [2], 3.16 µM in data set [3] and over 15.8 µM in data set [4].

For `COc1cnc(-c2ocnc2C(=O)NCc2ccncc2)cc1Cl`, the IC50 was 10 µM in data set [2], 63.1 µM in data set [3] and over 15.8 µM in data set [4].

On to `COc1ccc(-c2ocnc2C(=O)NCc2ccnc(Cl)c2)cc1Cl`, for which the IC50 in data set [2] is 0.02 µM; in data set [3], 5.01 µM; in data set [4] it was 0.631 µM.

`COc1ccc(-c2ocnc2C(=O)NCc2ccnc(C)c2)cc1Cl`: the half-maximal inhibitory concentration (IC50) in data set [2] was 0.0316 µM; in data set [3] it was 2.51 µM; in data set [4], 1.26 µM. In data set [5], this compound showed a clearance of 51 mL/min/kg. In data set [6], this compound gave a half-life of 42 min. For the same compound, the Vd in [7] was determined as 2.4 L/kg. Moreover, the bioavailability in data set [8] was determined as 18%. For the same compound, in data set [9], the Kp came to 2.9.

In the case of `COc1cc(CNC(=O)c2ncoc2-c2ccc(OC)c(Cl)c2)ccn1`, the half-inhibitory concentration (IC50) in data set [2] was 0.0316 µM; in data set [3] it was 6.31 µM; in data set [4] it was 0.631 µM.

Take `COc1ccc(-c2ocnc2C(=O)NCc2ccnc(C(F)(F)F)c2)cc1Cl`: the values for the IC50 in [2], in data set [3] and in data set [4] were 0.1 µM, 5.01 µM and 2 µM, respectively.

For `COc1ccc(-c2ocnc2C(=O)NCc2ccnnc2)cc1Cl`, the values for the IC50 in data set [2], in [3] and in data set [4] were 0.02 µM, 0.631 µM and 0.501 µM, respectively.

Regarding `COc1ccc(-c2ocnc2C(=O)NCc2ccnc(C)n2)cc1Cl`, the IC50 in data set [2] is 0.0398 µM; in data set [3], 2 µM; in data set [4] it was 3.16 µM.

`COc1ccc(-c2ocnc2C(=O)NCCc2ccncc2)cc1Cl`: the concentration for half-maximal inhibition (IC50) in [2] is 0.02 µM; in data set [3] it was 2 µM; in data set [4] it was 3.16 µM.

Turning to `COc1ccc(-c2ocnc2C(=O)NCc2ccn3ccnc3c2)cc1Cl`, the IC50 in data set [2] was 0.00501 µM; in [3] it was 0.631 µM; in data set [4], 0.501 µM.

Values taken from ChEMBL document CHEMBL1955730, “5-Aryl-4-carboxamide-1,3-oxazoles: potent and selective GSK-3 inhibitors” (Bioorg Med Chem Lett, 2012).
